Experimental data from ChEMBL document CHEMBL4837222, “Design and synthesis of novel benzothiophene analogs as selective estrogen receptor covalent antagonists against breast cancer” (Eur J Med Chem, 2021).
Activity calls are given as the source filed them. No cut-off for these calls is given here.

Assays:
MCF7 [1] = experiment: Antiproliferative activity against human MCF7 cells assessed as reduction in cell growth incubated for 48 hrs by CCK8 assay; format: functional, cell-based; settings: MCF7, 48 h
How it was run: (§1)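 CCK-8 viability assay. Cells seeded at 4000/well in 10% FBS medium for 24 h, then given compound diluted from DMSO stocks into 2% FBS medium at 100, 50, 25, 12.5, 6.25 and 3.125 µM (0.1% DMSO final). After 48 h, CCK-8 was added (0.5 mg/mL) for 2 h at 37 °C and OD450 read. Triplicates; IC50 fitted from mean viability.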

Ishikawa [2] = experiment: Antiproliferative activity against human Ishikawa cells assessed as reduction in cell growth incubated for 48 hrs by CCK8 assay; format: functional, cell-based; how it was run: as §1
MDA-MB-231 = experiment: Antiproliferative activity against human MDA-MB-231 cells assessed as reduction in cell growth incubated for 48 hrs by CCK8 assay; format: functional, cell-based; settings: MDA-MB-231, 48 h; how it was run: as §1
[3] = target: T1, Estrogen receptor (Homo sapiens) (UniProt P03372); experiment: Covalent antagonist activity at ERalpha in human MCF7 cells assessed as decrease in estradiol-induced TFF1 mRNA expression level at 0.25 to 10 uM measured after 24 hrs by RT-PCR analysis; format: cell-based; settings: filed as antagonist, dose 0.25-10 µM
T1 sequence (whole entry): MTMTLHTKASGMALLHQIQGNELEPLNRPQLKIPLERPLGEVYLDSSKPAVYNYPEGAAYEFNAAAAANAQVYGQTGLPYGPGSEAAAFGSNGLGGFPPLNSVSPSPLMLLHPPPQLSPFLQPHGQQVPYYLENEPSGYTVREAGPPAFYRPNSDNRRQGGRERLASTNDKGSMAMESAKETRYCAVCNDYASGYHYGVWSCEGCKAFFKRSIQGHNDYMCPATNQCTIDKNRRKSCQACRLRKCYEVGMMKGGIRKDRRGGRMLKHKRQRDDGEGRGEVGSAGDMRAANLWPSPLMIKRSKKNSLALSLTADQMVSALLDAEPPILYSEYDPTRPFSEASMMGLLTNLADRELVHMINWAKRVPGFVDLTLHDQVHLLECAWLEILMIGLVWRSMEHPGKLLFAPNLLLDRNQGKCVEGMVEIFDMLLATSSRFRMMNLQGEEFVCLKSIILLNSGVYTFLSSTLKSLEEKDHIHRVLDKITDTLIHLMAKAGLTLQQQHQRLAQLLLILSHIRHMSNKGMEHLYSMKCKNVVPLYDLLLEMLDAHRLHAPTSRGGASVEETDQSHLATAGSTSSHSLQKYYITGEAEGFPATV
How it was run: (§2)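 MCF-7 cells stimulated with estradiol, then co-incubated 24 h with compound at 0.25, 0.5, 1 and 10 µM. RNA was reverse-transcribed and GREB1 or TFF1 measured by SYBR Green qPCR: 95 °C 10 min, then 40 cycles of 95 °C 5 s, 60 °C 60 s, 95 °C 15 s. Normalised to GAPDH, ΔΔCT method.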

[4] = target: T1, Estrogen receptor (Homo sapiens); experiment: Covalent antagonist activity at ERalpha in human MCF7 cells assessed as decrease in estradiol-induced GREB1 mRNA expression level at 0.25 to 10 uM measured after 24 hrs by RT-PCR analysis; format: cell-based; settings: filed as antagonist, dose 0.25-10 µM; how it was run: as §2
[5] = target: T1, Estrogen receptor (Homo sapiens); experiment: Covalent antagonist activity at ERalpha receptor in human ishikawa cells assessed as suppression of E2-stimulated PGR expression at 0.25 to 10 uM measured after 3 days by RT-PCR analysis; format: cell-based; settings: filed as antagonist, dose 0.25-10 µM, time 3.0 day
How it was run: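 Ishikawa cells stimulated with E2 and exposed 3 days to compound at 0.25, 0.5, 1 and 10 µM. PGR mRNA quantified by SYBR Green real-time PCR, normalised to GAPDH, ΔΔCT method.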

MCF7 [6] = experiment: Potency index, ratio of raloxifene IC50 to test compound IC50 for human MCF7 cells assessed as reduction in cell growth incubated for 48 hrs by CCK8 assay; format: functional
Ishikawa [7] = experiment: Potency index, ratio of raloxifene IC50 to test compound IC50 for human Ishikawa cells assessed as reduction in cell growth incubated for 48 hrs by CCK8 assay; format: functional
[8] = Half life in rat liver microsomes; format: ADME, Microsome
[9] = Intrinsic clearance in rat; format: ADME
[10] = Half life in rat plasma; format: ADME, cell-free
MCF7 [11] = experiment: Downregulation of ERalpha expression in human MCF7 cells at 0.5 uM incubated for 24 hrs by Western blot assay; format: functional, cell-based
How it was run: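 MCF-7 cells were kept in phenol red-free DMEM/F12 with 10% serum for 72 h before plating, then treated at 125, 250 and 500 nM for 24 h. Cells were lysed in RIPA buffer, protein was measured by BCA, and equal amounts were run on 10% SDS-PAGE and transferred to PVDF. ERα band intensity was normalized to GAPDH in each repeat.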

SMILES	IC50 (MCF7 [1]) [µM]	IC50 (Ishikawa [2]) [µM]	IC50 (MDA-MB-231) [µM]	also measured
O=C(CCCNCCOc1ccc(Oc2c(-c3ccc(F)cc3)sc3cc(O)ccc23)cc1)N1CCC1	> 25	> 25	> 50	inhibition [3]: Active; inhibition [4]: Active; inhibition [5]: Active
O=C(/C=C/CN1CC(Oc2ccc(Oc3c(-c4ccc(F)cc4)sc4cc(O)ccc34)cc2)C1)N1CCC1	> 25	5.45	> 50	
C=C(C)C(=O)NCCOc1ccc(Oc2c(-c3ccc(F)cc3)sc3cc(O)ccc23)cc1	> 25	> 25	> 50	
C=CC(=O)N1CC(Oc2ccc(Oc3c(-c4ccc(F)cc4)sc4cc(O)ccc34)cc2)C1	23.5	12.3	> 50	
CNC(=O)/C=C/CNCCOc1ccc(Oc2c(-c3ccc(F)cc3)sc3cc(O)ccc23)cc1	16.1	15.5	> 50	
C/C=C/C(=O)N1CC(Oc2ccc(Oc3c(-c4ccc(F)cc4)sc4cc(O)ccc34)cc2)C1	28	9.4	> 50	
O=C(c1ccc(OCCN2CCCCC2)cc1)c1c(-c2ccc(O)cc2)sc2cc(O)ccc12 [RALOXIFENE]	19.9	12.4	> 50	
O=C(/C=C/CN1CC(Oc2ccc(Oc3c(-c4ccc(F)cc4)sc4cc(O)ccc34)cc2)C1)N1CCOCC1	8.9	9.84	> 50	Ratio IC50 (MCF7 [6]): 2; Ratio IC50 (Ishikawa [7]): 1.26
C/C=C/C(=O)NCCOc1ccc(Oc2c(-c3ccc(F)cc3)sc3cc(O)ccc23)cc1	21.7	12.4	> 50	
CN(C)C(=O)/C=C/CN1CC(Oc2ccc(Oc3c(-c4ccc(F)cc4)sc4cc(O)ccc34)cc2)C1	22.3	11.2	> 50	
C=CC(=O)NCCOc1ccc(Oc2c(-c3ccc(F)cc3)sc3cc(O)ccc23)cc1	23	> 25	> 50	
O=C(/C=C/CNCCOc1ccc(Oc2c(-c3ccc(F)cc3)sc3cc(O)ccc23)cc1)N1CCOCC1	8.24	18.6	> 50	
CN(C)C(=O)/C=C/CNCCOc1ccc(Oc2c(-c3ccc(F)cc3)sc3cc(O)ccc23)cc1	13.8	11.9	> 50	
O=C(c1ccc(F)cc1)C1CCN(CCn2c(=O)[nH]c3ccccc3c2=O)CC1 [KETANSERIN]				half-life [8]: 18.8 min; CLint scaled [9]: 132 mL/min/kg
CC(Cc1cccc(C(F)(F)F)c1)NCCOC(=O)c1ccccc1 (configuration not stated) [BENFLUOREX]				half-life [10]: 28.3 min
C[C@]12CC[C@@H]3c4ccc(O)cc4C[C@@H](CCCCCCCCC[S+]([O-])CCCC(F)(F)C(F)(F)F)[C@H]3[C@@H]1CC[C@@H]2O (some centres not stated)				inhibition (MCF7 [11]): inactive
O=C(/C=C/CN1CC(Oc2ccc(Oc3c(-c4ccc(F)cc4)sc4cc(O)ccc34)cc2)C1)N1CCCC1	8.45	9.15	> 50	Ratio IC50 (MCF7 [6]): 2; Ratio IC50 (Ishikawa [7]): 1.35
CC/C(=C(\c1ccccc1)c1ccc(OCCN(C)C)cc1)c1ccccc1 [TAMOXIFEN]		16.8	> 50	
C=C(C)C(=O)N1CC(Oc2ccc(Oc3c(-c4ccc(F)cc4)sc4cc(O)ccc34)cc2)C1	> 25	14.2	> 50	
O=C(/C=C/CNCCOc1ccc(Oc2c(-c3ccc(F)cc3)sc3cc(O)ccc23)cc1)N1CCCCC1	16.4	8.43	> 50	
CNC(=O)/C=C/CN1CC(Oc2ccc(Oc3c(-c4ccc(F)cc4)sc4cc(O)ccc34)cc2)C1	> 25	> 25	> 50	
O=C(/C=C/CNCCOc1ccc(Oc2c(-c3ccc(F)cc3)sc3cc(O)ccc23)cc1)N1CCCC1	7.61	11.2	> 50	
